The source made the active and inactive calls. The calls are words filed in the database; no cut-off is given here.
Experiments:
[1] = target: T1, Interferon alpha/beta receptor 1 (Homo sapiens) (UniProt P17181); assay: Inhibition of IFNAR in human Daudi cells assessed as reduction of STAT-DNA binding at 200 uM by EMSA; assay type: cell-based
T1 sequence (whole entry): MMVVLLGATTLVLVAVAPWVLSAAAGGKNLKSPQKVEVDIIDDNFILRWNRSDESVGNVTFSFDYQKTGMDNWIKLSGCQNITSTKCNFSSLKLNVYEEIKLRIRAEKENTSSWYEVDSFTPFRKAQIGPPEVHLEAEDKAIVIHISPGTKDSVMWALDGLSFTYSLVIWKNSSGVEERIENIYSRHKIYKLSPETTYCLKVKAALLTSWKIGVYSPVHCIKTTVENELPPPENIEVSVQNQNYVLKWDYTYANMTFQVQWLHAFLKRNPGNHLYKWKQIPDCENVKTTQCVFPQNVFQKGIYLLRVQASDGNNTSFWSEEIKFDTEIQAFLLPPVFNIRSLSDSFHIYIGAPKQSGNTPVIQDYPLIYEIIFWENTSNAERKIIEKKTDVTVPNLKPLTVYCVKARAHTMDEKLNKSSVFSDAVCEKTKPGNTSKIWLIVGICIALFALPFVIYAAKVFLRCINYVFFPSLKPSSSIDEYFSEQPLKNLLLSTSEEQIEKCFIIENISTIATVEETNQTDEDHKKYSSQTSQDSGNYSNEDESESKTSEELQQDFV
Method in brief: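 Daudi cells untreated, given 100 pg IFN alfacon-1, or IFN plus the indicated compound doses for 15 min. Protein–DNA complexes resolved by native PAGE (EMSA).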

[2] = target: T1, Interferon alpha/beta receptor 1 (Homo sapiens); assay: Inhibition of IFNAR in human Daudi cells assessed as reduction of IFN-induced STAT1 phosphorylation at 200 uM after 15 mins by Western blotting; assay type: cell-based
Method in brief: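 Daudi cells untreated, given 10 pg IFN alfacon-1 alone, or 10 pg IFN plus 200 µM compound for 15 min. Lysed in phosphorylation lysis buffer with protease and phosphatase inhibitors. Equal protein run on SDS–PAGE and immunoblotted for tyrosine-phosphorylated STAT1. Bands quantitated relative to tubulin. Data representative of duplicate independent experiments.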

[3] = target: T1, Interferon alpha/beta receptor 1 (Homo sapiens); assay: Inhibition of IFNAR in human Daudi cell nuclear extracts assessed as reduction of IFN-induced STAT1 phosphorylation at 200 uM after 15 mins by Western blotting
Method in brief: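 Daudi cells untreated, given 10 pg IFN alfacon-1 alone, or 10 pg IFN plus 200 µM compound for 15 min. Nuclear extracts immunoblotted for tyrosine-phosphorylated STAT1. Band intensities quantitated relative to tubulin as loading control.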

[4] = Distribution coefficient, log D of the compound at pH 7.4; details: octanol/water
[5] = Solubility of the compound; assay type: physicochemical
[6] = tested on: Daudi; assay: Cytotoxicity against human Daudi cells assessed as cell viability up to 200 uM after 24 hrs by propidium iodide staining; assay type: cell-based
Method in brief: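 Daudi cells (1 × 10⁶) left untreated or exposed to the indicated compound doses for 24 h, washed twice in PBS and resuspended in PBS with 2% FCS. 10⁵ cells stained with propidium iodide for 15 min; dead (PI-positive) cells counted by FACS.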

With `O=C(c1ccc(NS(=O)(=O)c2cc(Cl)sc2Cl)cc1)N1CCN(Cc2ccc3c(c2)OCO3)CC1` the inhibition [1] was “Active”, the inhibition [2] was “Active” and the inhibition [3] was “Active”.
With `O=C(c1cc(S(=O)(=O)Nc2cccc(Cl)c2)c(Cl)cc1Cl)N1CCN(Cc2ccc3c(c2)OCO3)CC1` the inhibition [2] was “inactive” and the logD [4] was 2.4.
With `O=C(c1cc(S(=O)(=O)Nc2ccccc2F)c(Cl)cc1Cl)N1CCN(Cc2ccc3c(c2)OCO3)CC1` the inhibition [2] was “inactive” and the logD [4] was 0.01.
For `Cc1ccc(-n2c(SCC(=O)N/N=C/c3ccccc3OCC(=O)O)nc3ccccc3c2=O)cc1` (mixture of isomers), the solubility [5] was “soluble”, the inhibition [1] was “Active” and the inhibition [2] was “Active”. For the same compound, the logD [4] was 4.7, the inhibition [3] was “Active” and the Activity [6] was “Non-toxic”.
For `O=C(c1cccc(S(=O)(=O)Nc2ccc(Cl)cc2)c1)N1NC2=C(CCC/C2=C\c2ccco2)C1c1ccco1` (mixture of isomers), the inhibition [2] was “inactive” and the logD [4] was -0.8.
For `O=C(O)CCCCCN1C(=O)/C(=C/c2c(N3CCCc4ccccc43)nc3ccccn3c2=O)SC1=S` (mixture of isomers), the inhibition [1] was “Active”, the inhibition [2] was “Active” and the logD [4] was 8.9. The inhibition [3] was “Active” and the Activity [6] was “Toxic”.
For `COc1ccccc1NS(=O)(=O)c1ccc2oc(=S)n(CN3CCN(c4ccc(F)cc4)CC3)c2c1`, the inhibition [2] was “inactive” and the logD [4] was 0.2.
For `COc1ccccc1NS(=O)(=O)c1cc(C(=O)N2CCN(Cc3ccc4c(c3)OCO4)CC2)ccc1Cl`, the inhibition [2] was “inactive” and the logD [4] was -0.3.
With `O=C(c1cc(S(=O)(=O)Nc2cccc(C(F)(F)F)c2)ccc1Cl)N1CCN(Cc2ccc3c(c2)OCO3)CC1` the inhibition [2] was “inactive” and the logD [4] was -0.1.
With `CCOC(=O)c1nn(-c2ccc(C)cc2)c(C)c1C(=O)C1=NOC2C(=O)N(c3ccccc3C)C(=O)C12` (stereo not given) the inhibition [2] was “inactive” and the logD [4] was -0.1.
In the case of `CCOc1ccccc1/C=N/NC(=O)CSc1nc2ccccc2c(=O)n1-c1ccccc1C` (mixture of isomers), the inhibition [2] is reported as “inactive” and the logD [4] is reported as 5.8.
